In brackets after ≈: the same amount, converted by molar mass.

Consider ten molecules from ChEMBL document CHEMBL1155724, “Novel cytotoxic annonaceous acetogenins from Annona muricata” (J Nat Prod, 2001).

Experiment [1] in a line: Cytotoxicity against human HepG2(2.2.15) cells after 12 days by methylene blue colorimetric method. The class given is functional, cell-based. Particulars: HepG2 2.2.15, 288 h. The method in brief:
(§1)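 Hep G2 and HBV-transfected Hep G2 (Hep 2,2,15) cells were grown in RPMI 1640 or DMEM with 10% FCS, 100 units/mL penicillin and 100 µg/mL streptomycin, at 37 °C in humidified 5% CO2. Viability was measured by methylene blue staining, read at 592 nm. IC50 is the concentration giving 50% lower absorbance than drug-free controls.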

Experiment [2] relates to HepG2. Briefly: Cytotoxicity against human HepG2 cells after 12 days by methylene blue colorimetric method. The class given is functional, cell-based. Particulars: HepG2, 288 h. An outline of the steps: as §1

As to `CCCCCCCCCCCCC(O)C(O)CCC(O)C1CCC(CCCCCCC[C@@H](O)CC2=C[C@H](C)OC2=O)O1` (mixture of isomers) [MURICATETROCIN A/B], the IC50 was found to be 0.00483 µg/mL in experiment [1] and 0.0495 µg/mL in experiment [2].
The like results for `CCCCCCCCCCCC[C@@H](O)[C@H]1CC[C@H]([C@H](O)CCCC[C@H](O)CCCCCCCC2=C[C@H](C)OC2=O)O1` [COROSSOLINE] were, in that order, 0.234 µg/mL (≈ 0.403 µM) and 0.353 µg/mL (≈ 0.608 µM).
The like results for `CCCCCCCCCCCC[C@@H](O)[C@H]1CC[C@@H]([C@@H](O)CCCCC(=O)CCCCCCCC2=C[C@H](C)OC2=O)O1` [COROSSOLONE] were, in that order, 0.284 µg/mL (≈ 0.491 µM) and 0.48 µg/mL (≈ 0.829 µM).
With `COc1cccc2c1C(=O)c1c(O)c3c(c(O)c1C2=O)C[C@@](O)(C(=O)CO)C[C@@H]3O[C@H]1C[C@H](N)[C@H](O)[C@H](C)O1` [DOXORUBICIN], the IC50 in experiment [1] was 0.45 µg/mL (≈ 0.828 µM).
Consider `CCCCCCCCCCCCCC[C@@H](O)[C@H]1CC[C@H]([C@H](O)CC[C@H](O)CCCCCCCC2=C[C@H](C)OC2=O)O1` [LONGIFOLICIN], for which the IC50 in experiment [1] came out at 0.0049 µg/mL (≈ 0.00844 µM); in experiment [2], 0.000404 µg/mL (≈ 0.000695 µM).
In experiment [1], `CCCCCC(O)C(O)CCCCCC[C@@H](O)[C@H]1CC[C@H](CCCCCCCCCC[C@@H](O)CC2=C[C@H](C)OC2=O)O1` (stereo partly specified) [MURICIN A] came in with an IC50 of 0.00513 µg/mL (≈ 0.00859 µM).
Still for that read-out and setting: under `CCCCCC(O)C(O)CCCCCC[C@H](O)[C@@H]1CC[C@H](CCCCCCCCCC[C@H](O)CC2=C[C@H](C)OC2=O)O1` (stereo partly specified) [MURICIN B] stands 0.00429 µg/mL (≈ 0.00719 µM); under `CCCCCCCC(O)C(O)CC[C@H](O)[C@@H]1CC[C@H](CCCCCCCCCCCC[C@@H](O)CC2=C[C@H](C)OC2=O)O1` (stereo partly specified) [MURICIN C], 0.00387 µg/mL (≈ 0.00648 µM).
With `CCCCCCCC(O)C(O)CC[C@H](O)[C@@H]1CC[C@@H](CCCCCCCCCC[C@@H](O)CC2=C[C@H](C)OC2=O)O1` (stereo partly specified) [MURICIN D], the IC50 in experiment [1] was 0.048 µg/mL (≈ 0.0844 µM); in experiment [2], 0.00066 µg/mL (≈ 0.00116 µM).
The like results for `CCCCC(O)C(O)C/C=C\CC[C@H](O)[C@@H]1CC[C@@H](CCCCCCCCCCCC[C@@H](O)CC2=C[C@H](C)OC2=O)O1` (stereo partly specified) [MURICIN F] were, in that order, 0.00386 µg/mL (≈ 0.00649 µM) and 0.0428 µg/mL (≈ 0.0719 µM).

One may read the IC50 as the midpoint of a concentration-inhibition curve. A higher IC50 goes with a need for much substance.
